How the values were obtained:
[1] = Diuretic activity at 40 mg/kg (screening dose-82.4 umol/kg) in […] in a one stage experiment; T/C = urine vol of treated rats / urine vol of control rats; type: functional
How it was run: (§1)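 40 mg/kg given by gavage in 25 mL/kg 0.9% saline with 0.5% (carboxymethyl)cellulose. Four rats per agent, two per metabolism cage; 20 controls; 5 h urine. T/C = treated/control urine volume. Stage-1 T/C of 1.66 or more leads to stage 2; product T/C1·T/C2 of 3.34 or more counts as active.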

[2] = Diuretic activity at 40 mg/kg (screening dose-82.5 umol/kg) in […] in a one stage experiment; T/C = urine vol of treated rats / urine vol of control rats; type: functional; how it was run: as §1

Row | SMILES | T/C 1 [1] | T/C 1 [2]
1 | CN(C)CC(c1ccccc1)c1nnc2n1-c1ccc(S(C)(=O)=O)cc1C(c1ccccc1)=NC2 (configuration not stated) | 0.7 | 
2 | COC(CN(C)C)c1nnc2n1-c1ccc(Cl)cc1C(c1ccccc1)=NC2 (configuration not stated) |  | 1.32

Source: ChEMBL document CHEMBL1124476, “1-(2-aminoethyl)-6-aryl-4H- [1,2,4]triazolo[4,3-a][1,4]benzodiazepines with diuretic and natriuretic activity” (J Med Chem, 1989)
